The test system of experiment [1] is Pyricularia oryzae. Description: Antifungal activity against Magnaporthe grisea 70-15 at 25 ug/mL after 18 hrs by conidia germination assay. Format: functional. To be noted: 70-15, 18 h. A digest of the protocol:
(§1)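 M. grisea strain 70-15 conidia suspended in water at 5 × 10⁴/mL and exposed to compound. After 18 h, germination was scored microscopically against an inhibitor-free control. Conidia counted as affected were those that had not germinated or whose germ tubes were under 30% of control length.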

The subject of experiment [2] is Pyricularia oryzae. Description: Antifungal activity against Magnaporthe grisea 70-15 after 18 hrs by conidia germination assay. The format is functional, organism-based. A digest of the protocol: as §1
The test system of the next experiment is Rhizomucor miehei. The experiment can be described thus: Antifungal activity against Rhizomucor miehei Tu 284 at 50 ug/mL by disk diffusion assay. The format is functional, organism-based.
Another experiment relates to Eremothecium coryli. The experiment can be described thus: Antifungal activity against Nematospora coylii ATTC 10647 at 50 ug/mL by disk diffusion assay. Format: functional, organism-based.
In experiment [3] the test system is Pyricularia oryzae. The experiment can be described thus: Antifungal activity against Magnaporthe grisea 70-15 at 20 ug/mL after 18 hrs by conidia germination assay. Format: functional, organism-based. A digest of the protocol:
as §1

A further experiment has as its system HeLa. Description: Cytotoxic activity against human HeLa S3 cells up to 50 ug/mL. The format is functional, cell-based. A digest of the protocol: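 HeLa S3 human cervix carcinoma cells were grown in DMEM with penicillin G (65 µg/mL) and streptomycin sulfate (100 µg/mL). Cells at 10⁵/mL were exposed to compound in microtiter wells at 37 °C in humidified 5% CO2. Viable cells were counted by microscopy at 24 and 48 h.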

For the next experiment, the system named is Paecilomyces variotii. The experiment can be described thus: Antifungal activity against Paecilomyces variotii DSM 1961 at 50 ug/mL by disk diffusion assay. Format: functional, organism-based. In general terms: In agar diffusion tests the substance spreads into inoculated agar from a disc or well.
A further experiment deals with Penicillium chrysogenum. The experiment can be described thus: Antifungal activity against Penicillium chrysogenum DSM 848 at 50 ug/mL by disk diffusion assay. Format: functional, organism-based.

The source made the active and inactive calls. The calls are words filed in the database; no cut-off is given here.

For the compound `Cc1ccc2c(c1O)[C@@]1(C)CC[C@@H]3[C@](C)(CCC[C@]3(C)O)[C@H]1C2` [DASYSCYPHIN E], at 25 µg/mL the inhibition in the experiment on Pyricularia oryzae [1] was 100%.

With `CC(O)(CC(=O)O)CC(=O)OCC1=C[C@@]2(O)[C@H](C[C@@H]3[C@@]4(C)CCCC(C)(C)[C@@H]4CC[C@@]32C)C(=O)C1=O` (some centres undefined), in the experiment with Pyricularia oryzae [2], the outcome was Active.

`COCc1cc(O)c2c(c1O)[C@@]1(C)CC[C@H]3C(C)(C)CCC[C@]3(C)[C@H]1C2`: the outcome with Pyricularia oryzae [2] was Active.

`Cc1ccc2c(c1O)[C@@]1(C)CC[C@H]3C(C)(C)[C@@H](O)CC[C@]3(C)[C@H]1C2`: the result in the experiment on Rhizomucor miehei, with Eremothecium coryli, in the experiment with HeLa, in the experiment on Paecilomyces variotii and with Penicillium chrysogenum was inactive. Further, in the experiment with Pyricularia oryzae [3], the outcome was Active.

These data come from ChEMBL document CHEMBL1156662, “Tetracyclic terpenoids from Dasyscyphus niveus, dasyscyphins D and E” (2008).
